According to ChEMBL document CHEMBL4251683, “Improved Dose-Response Relationship of (+)-Discodermolide-Taxol Hybrid Congeners” (2018):
Active and inactive are the calls of the source.

What was measured:
Hs-578T [1] = test: Induction of senescence in human Hs578T cells assessed as increase in IL-6 mRNA expression level at 100 nM after 10 days by qRT-PCR analysis; type: functional, cell-based
In short: (§1)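 HS578T exposed to 100 nM doxorubicin for 10 days, then sorted for SSC+ DAPI− cells. Sorted and unsorted populations assayed by qRT-PCR for SASP transcripts. Expression was normalised to cyclophilin B, and groups compared by unpaired t test.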

Hs-578T [2] = test: Induction of senescence in human Hs578T cells assessed as increase in cell population with high forward scatter at 100 nM after 10 days by DAPI staining based flow cytometry; type: functional
In short: (§2)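 HS578T treated with 100 nM doxorubicin for 10 days, then stained with DAPI for live-cell flow cytometry. Forward scatter (volume) and side scatter (granularity) recorded. Dead cells were DAPI+; senescent cells were high FSC and SSC with low DAPI uptake; mitotic catastrophe was FSC increase only.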

Hs-578T [3] = test: Induction of senescence in human Hs578T cells assessed as increase in CXCL1 mRNA expression level at 100 nM after 10 days by qRT-PCR analysis; type: functional, cell-based; in short: as §1
Hs-578T [4] = test: Induction of senescence in human Hs578T cells assessed as increase in dead cells at 100 nM after 10 days by DAPI staining based flow cytometry; type: functional, cell-based; in short: as §2
Hs-578T [5] = test: Induction of senescence in human Hs578T cells assessed as increase in IL-8 mRNA expression level at 100 nM after 10 days by qRT-PCR analysis; type: functional, cell-based; in short: as §1
Hs-578T [6] = test: Induction of senescence in human Hs578T cells assessed as increase in cell population with high side scatter at 100 nM after 10 days by DAPI staining based flow cytometry; type: functional; in short: as §2
Hs-578T [7] = test: Induction of mitotic catastrophe in human Hs578T cells assessed as increase in cell population with high forward scatter at 100 nM after 10 days by DAPI staining based flow cytometry; type: functional; in short: as §2

Measured: Activity

COc1cccc2c1C(=O)c1c(O)c3c(c(O)c1C2=O)C[C@@](O)(C(=O)CO)C[C@@H]3O[C@H]1C[C@H](N)[C@H](O)[C@H](C)O1
active: all assays above
